Inconclusive results are not listed.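 Rule for the calls, unless noted: active = viability increase at or above a cutoff of the median across tested compounds plus 3 SD (cut at about 8.5% in these data, passing the limit was not always enough); inconclusive = some gains above the cutoff, reason not given; inactive = the rest.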
What was measured:
[1] = OD615 S. cerevisiae growth inhibition, permissive medium, pilot counter-assay, permissive growth control for S. cerevisiae lifespan shortening project (AID 705;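 active = growth inhibition above 25% in both replicates, a cutoff set 3 SD above the mean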); details: OD615, 24 h, at 10 µM, stronger effect = higher value
In short: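 System: S. cerevisiae with engineered DeaD lifespan system / Measured by: absorbance (optical density) at 615 nm / Read-out: reduction in yeast growth (OD615) / Times: 4 h cell pre-growth, 24 h exposure at 30 °C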

[2] = Restrictive medium S. cerevisiae growth inhibition, OD615, pilot screen of yeast lifespan reduction project, restrictive growth control (AID 706;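 active = growth inhibition above a set limit, 3 SD over mean compound inhibition, in both replicates, cut at about 43% in these data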;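 note: modified DeaD lifespan yeast strain shifted to restrictive glucose medium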); details: OD615, 48 h, at 10 µM, stronger effect = higher value
In short: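 System: Engineered S. cerevisiae DeaD strain | Buffer or medium: Glucose-based CSMM-D restrictive medium | Schedule: 4 h pre-incubation, 48 h exposure at 30 °C | Technique: Optical density at 615 nm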

[3] = viability gain of MRP-1-high H69AR cells under doxorubicin, pilot screen, MRP-1 activator project, CellTiter-Glo, duplicate (AID 807); details: H69AR viability with doxorubicin, CellTiter-Glo luminescence; at 10 µM; stronger effect = higher value;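 note: compound pretreatment 18-22 h then 72 h combined with doxorubicin; 0% = doxorubicin alone and 100% = vehicle without doxorubicin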
[4] = growth suppression of beta-catenin knockout HCT116, pilot screen, human colon tumor cells (AID 823;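 active = cell viability at or below a set limit in both duplicate runs, the limit being the all-compound median minus 4 SD, cut at about 23% in these data, passing the limit was not always enough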;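 note: 0% = wells killed by 20 µM Hyamine and 100% = untreated DMSO cell wells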); details: CellTiter-Glo, 60 h, at 10 µM, stronger effect = lower value
[5] = growth suppression of PTEN-deleted HCT116, pilot screen, cell-based, HCT116 clonal line, CellTiter-Glo (AID 824;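 active = viability at or below 27.92% in each of two runs, the all-compound median minus 4 SD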;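 note: 0% = 20 µM Hyamine control and 100% = vehicle cell control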); details: 60 h, at 10 µM, stronger effect = lower value
[6] = inhibitors of the yeast RAM network, pilot screen, dse1pr::URA3 reporter, 5-FOA selection (AID 869;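 active = inhibition over a set limit, the all-compound mean plus 3 SD, in both replicate runs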;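 note: 0% = DMSO wells with no growth and 100% = 10 µM 1-NA-PP1 with full growth; RAM network block rescues cells from 5-FOA so hits raise OD615 growth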); details: S. cerevisiae dse1pr::URA3 5-FOA growth, OD615, 2 d, at 10 µM, stronger effect = higher value
[7] = RAM signaling pathway blockade in yeast – S. cerevisiae, Pdr1DBD-CYC8 efflux-inhibited sensitized strain, primary screen (AID 1298;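 active = RAM network inhibition above 8.4% in each of two replicates, 3 SD over the compound average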;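 note: 0% = DMSO untreated cells without growth and 100% = 10 µM 1-NA-PP1 full growth; higher means more yeast growth rescued from 5-FOA killing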); details: S. cerevisiae cbk1-as DSE1-URA3 strain, 5-FOA growth OD615, 2 d; at 50 µM; stronger effect = higher value

c1ccc2c(CN3CCCCCCC3)c[nH]c2c1
inactive: growth inhibition [1] -9.45% | growth inhibition [2] 0.115% | viability increase [3] -6.65% | viability [4] 62.3% | viability [5] 67.8% | inhibition [6] 0.485% | RAM network inhibition [7] 5.27%

Cc1cccnc1-n1c(-c2ccco2)nc2ccccc2c1=O
inactive: growth inhibition [1] -5.46% | growth inhibition [2] -8.26% | viability increase [3] -0.56% | viability [4] 100% | viability [5] 101% | inhibition [6] 0.59% | RAM network inhibition [7] -0.22%

Cc1ccc2cccc(OC(=O)N(C)c3ccccc3)c2n1
inactive: growth inhibition [1] -4.06% | growth inhibition [2] -4.96% | viability increase [3] -0.64% | viability [4] 95.5% | viability [5] 87.5% | inhibition [6] 1.67% | RAM network inhibition [7] 1.8%

Nc1ccccc1C(=O)c1ccccc1
inactive: growth inhibition [1] -0.69% | growth inhibition [2] -1.46% | viability increase [3] -1.42% | viability [4] 90.9% | viability [5] 88.7% | inhibition [6] 0.55% | RAM network inhibition [7] 2.5%

O=C(CN1CC(c2ccccc2)CC1=O)Nc1ccc(F)cc1 (centres undefined)
inactive: growth inhibition [1] -15.6% | growth inhibition [2] -4.88% | viability increase [3] -3.89% | viability [4] 101% | viability [5] 99.2% | inhibition [6] -0.44% | RAM network inhibition [7] 0.85%

COc1ccc2nc(NC(=O)CCc3nc(C4=CCN(C)CC4)no3)sc2c1
inactive: growth inhibition [1] -7.66% | growth inhibition [2] 2.61% | viability increase [3] -2.1% | viability [4] 79.2% | viability [5] 91.7% | inhibition [6] 2.04% | RAM network inhibition [7] 5.11%

O/N=C1\CCC2CN(C3CCCCC3)CC2C1 (centres undefined)
inactive: growth inhibition [1] 8.11% | growth inhibition [2] -1.4% | viability increase [3] -1.85% | viability [4] 109% | viability [5] 97.9% | inhibition [6] 0.775% | RAM network inhibition [7] 0.94%

Cc1nc2cc(C(F)(F)F)ccc2n1C1CCN(Cc2nnnn2Cc2cccs2)CC1
inactive: growth inhibition [1] -11.3% | growth inhibition [2] -18.3% | viability increase [3] -6.21% | viability [4] 76.1% | viability [5] 67.6% | inhibition [6] 1.01% | RAM network inhibition [7] -0.01%

O=C(CN1CCOCC1)c1ccc2cc[nH]c2c1
inactive: growth inhibition [1] -10.7% | growth inhibition [2] -1.26% | viability increase [3] 0.03% | viability [4] 105% | viability [5] 108% | inhibition [6] 0.035% | RAM network inhibition [7] 1.57%

Cc1nc2ccc(Cl)cn2c1P(=S)(N1CCOCC1)N1CCOCC1
inactive: growth inhibition [1] -10.4% | growth inhibition [2] 4.46% | viability increase [3] -2.81% | viability [4] 99.8% | inhibition [6] 0.175% | RAM network inhibition [7] 5.03%
